# Source: PubChem
# PTPN22 inh 2: PTPN22 phosphatase inhibitors, primary screen, biochemical, DiFMUP fluorescence, 2 µM. Tyrosine-protein phosphatase non-receptor type 22 (Homo sapiens), Q9Y2R2. recombinant LYP catalytic domain. inhibition, % at 2 µM. 96,000 compounds, 0.21% hits;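 active = inhibition at 2 µM at or above a set limit, the screen mean plus 3 SD, cut at about 24% in these data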;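 note: 0% = DMSO with enzyme and 100% = enzyme fully blocked by orthovanadate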
# FAK inh: FAK kinase inhibitors, primary screen, biochemical; biochemical FAK kinase activity assay; 97,000 compounds, 0.84% hits; inhibition, %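 (tested at 7 µM)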;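 note: 0% = DMSO and 100% = reference compound high control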
# Target sequence (Q05397 whole entry, looked up): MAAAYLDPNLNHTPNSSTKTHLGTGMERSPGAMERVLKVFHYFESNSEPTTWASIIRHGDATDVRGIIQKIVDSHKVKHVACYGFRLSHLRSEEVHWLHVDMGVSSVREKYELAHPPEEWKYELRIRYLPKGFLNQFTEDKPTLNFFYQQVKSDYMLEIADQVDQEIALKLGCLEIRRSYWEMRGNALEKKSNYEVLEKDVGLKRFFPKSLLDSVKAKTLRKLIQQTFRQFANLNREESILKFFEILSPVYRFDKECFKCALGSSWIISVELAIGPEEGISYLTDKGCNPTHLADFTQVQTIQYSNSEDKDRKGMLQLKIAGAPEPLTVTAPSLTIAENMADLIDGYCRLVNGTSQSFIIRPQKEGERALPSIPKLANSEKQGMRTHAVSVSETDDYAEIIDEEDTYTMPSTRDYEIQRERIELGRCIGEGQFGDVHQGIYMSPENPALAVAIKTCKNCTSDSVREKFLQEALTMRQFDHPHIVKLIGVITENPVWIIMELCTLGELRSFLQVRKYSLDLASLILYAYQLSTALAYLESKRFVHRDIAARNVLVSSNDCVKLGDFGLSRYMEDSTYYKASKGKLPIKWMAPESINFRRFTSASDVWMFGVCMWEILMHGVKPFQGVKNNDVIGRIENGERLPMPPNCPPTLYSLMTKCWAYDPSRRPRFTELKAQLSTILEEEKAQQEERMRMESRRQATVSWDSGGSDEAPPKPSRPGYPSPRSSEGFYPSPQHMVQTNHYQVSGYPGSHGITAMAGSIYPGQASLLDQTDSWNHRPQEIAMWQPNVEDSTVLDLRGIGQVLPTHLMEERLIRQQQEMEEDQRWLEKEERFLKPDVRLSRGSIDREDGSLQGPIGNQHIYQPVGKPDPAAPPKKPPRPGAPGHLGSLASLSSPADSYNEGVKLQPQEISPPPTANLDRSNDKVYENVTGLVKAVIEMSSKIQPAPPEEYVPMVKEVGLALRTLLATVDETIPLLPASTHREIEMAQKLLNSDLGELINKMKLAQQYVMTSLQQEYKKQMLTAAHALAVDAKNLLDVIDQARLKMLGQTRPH
# PTPN22 act: LYP phosphatase activators, primary screen, biochemical, DiFMUP fluorescence, 2 µM; Tyrosine-protein phosphatase non-receptor type 22 (Homo sapiens), Q9Y2R2; recombinant LYP; 0 = plate median, 100 = signal doubled; activation, % at 2 µM; 96,000 compounds, 0.11% hits;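 active = activation at 2 µM above a set limit, the mean plus 5 SD, cut at about 37% in these data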
# Rev-RRE block: HIV-1 Rev-RRE binding inhibitors, primary screen, biochemical, FRET, protein-RNA interaction; Rev peptide-RRE RNA binding; 97,000 compounds, 0.79% hits; inhibition, % at 8 µM;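 active = inhibition above the screen-wide mean plus 3 SD, cut at about 35% in these data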;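 note: 0% = median DMSO wells and 100% = median Neomycin B control wells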
#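 System: Cy5-labelled duplex RRE RNA binding fluorescein-labelled HIV Rev peptide; Signal: fluorescein-to-Cy5 FRET, 480 nm excitation; Also added: labelled Rev peptide; Compound: one concentration, 8 µM nominal; Buffer or medium: HEPES pH 7.5 salt buffer with EDTA; Read-out: % inhibition of FRET ratio versus controls; Schedule: 5 min preincubation and 15 min binding, 25 °C.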
# LYP act confirm: retest of PTPN22 activators, confirmation, biochemical, DiFMUP fluorescence, single concentration; 100 tested, under 10 active; shares compounds with PTPN22 act; activation, % at 2 µM; Recombinant LYP, activation; zero set by plate's median compound well; AID 1031, 2008; call rule not given here
# FAK inh confirm: FAK kinase inhibitors, retest, confirmation, biochemical; shares compounds with FAK inh; FAK kinase biochemical inhibition assay; inhibition, % at 7 µM; 750 compounds, 28% hits; AID 794, 2007
# The depositor's hits bear a star; x = no result given. Compounds with a hit are over-represented: about 1.8% of the library has one in this group of screens. Cut-off read from the data, not from the text of the source, unless noted: active = inhibition above about 19%; inactive = the rest.
SMILES,PTPN22 inh 2,FAK inh,PTPN22 act,Rev-RRE block,FAK inh confirm,others
O=C1C(Nc2cccc(O)c2)=C(N2CCCCC2)C(=O)c2ccccc21,13,27*,-12,16,4,
CCCC(=O)c1c[nH]c(C(=O)NCCCN2CCOCC2)c1,-4,-2,0,2,x,
COc1ccc(OC)c(Nc2nc(N)nc(CSc3nnc(-c4ccncc4)o3)n2)c1,4,-1,-1,5,x,
Cc1sc2ncnc(SCC(=O)NNC(=O)COc3cccc4ccccc34)c2c1C,12,-5,-9,0,x,
O=C(Nc1ccc2c(c1)OCCO2)C1CCN(S(=O)(=O)c2cccc3nsnc23)CC1,-5,-4,3,0,x,
CCOC(=O)CSc1cc(CSc2ccccc2)nc(-c2ccccc2)n1,0,-8,4,10,x,
COc1ccc(S(=O)(=O)NC(C)C(=O)Nc2ccccc2C(F)(F)F)cc1 (centres undefined),2,3,-3,2,x,
Cc1cc(C)c(C)c(OCCCn2ccnc2)c1,0,-1,0,-1,x,
CCc1ccc(/C=N/Nc2nn[nH]n2)cc1,2,-3,-3,12,x,
O=C1Nc2ccc(S(=O)(=O)NCc3ccco3)c3cccc1c23,-17,19*,12,6,1,
CCOC(=O)N1CCC(NC(=O)c2cccc3c2C(=O)N(c2ccc(OC)cc2)C3)CC1,-4,44*,0,-10,11,
COc1ccc(OC)c(NS(=O)(=O)Cc2ccccc2)c1,-2,46*,-1,6,32*,
COc1cccc(NC(=O)C(=O)N/N=C/c2cc(C)n(-c3ccc(Cl)c(Cl)c3)c2C)c1,-2,0,2,-3,x,
CCCCn1c(NC(=O)c2ccccc2)c(C#N)c2nc3ccccc3nc21,16,42*,-18,50*,1,
CC12CCC(C(=O)N(NC(=O)c3cc(Cl)ccc3O)C1=O)C2(C)C (centres undefined),-1,0,4,7,x,
Oc1ccc(N=Cc2ccc(-c3cccs3)s2)cc1,-2,43*,-1,0,2,
CCCCCC(=O)N/N=C(\C)c1ccc(Cl)cc1,13,-2,-8,15,x,
O=c1[nH]cnc2sc3c(c12)CCCC3,7,26*,-4,3,10,
Cc1nn(C(C)C(=O)NCc2ccccc2Cl)c(=O)c2c1sc1ccccc12 (centres undefined),8,1,-7,5,x,
Cc1c(C(=O)OCC2CCCO2)[nH]c2c1C(=O)CC(c1ccco1)C2 (centres undefined),14,26*,-15,-19,4,
CCN(CC)S(=O)(=O)c1ccc2c(c1)nc(CCC(=O)Nc1ccccc1Cc1ccccc1)n2CC,10,-2,-11,12,x,
O=C(c1cccs1)[C@@H]1[C@@H]2C(=O)N(Cc3ccc4c(c3)OCO4)C(=O)[C@@H]2C2c3ccccc3C=CN21 (some centres undefined),5,20*,-2,20,9,
CC(C(=O)NC1CCCC1)N(C(=O)c1ccc(-c2ccccc2)[nH]1)c1ccccc1F (centres undefined),6,3,-2,5,x,
COC1(OC)N=C(N)C2(C#N)C(c3ccccc3)NC(C)=CC12C#N (centres undefined),3,6,0,7,x,
NC(=O)/C(=N\OC(=O)c1ccco1)c1nc(-c2ccc(Br)cc2)cs1,19,10,-17,5,x,
SMILES,PTPN22 inh 2,FAK inh,PTPN22 act,Rev-RRE block,FAK inh confirm,others
O=c1oc2ccccc2c(Nc2ccc3ccccc3c2)c1[N+](=O)[O-],4,24*,-4,9,6,
COC(=O)c1cc(Br)c(=O)n(-c2cccc(F)c2)c1,15,8,-12,9,x,
COC(=O)C1=C(C)NC2=C(C(=O)CC(c3cccs3)C2)C1c1ccsc1 (centres undefined),-4,22*,2,-3,21*,
CCOc1cc(NC(=S)NCC2CCCO2)c(OCC)cc1NC(=O)c1ccccc1C (centres undefined),-7,0,10,-1,x,
O=C(NCCCN1CCCCCC1)c1ccc(CS(=O)(=O)Cc2ccccc2F)o1,15,25*,-11,8,30*,
COc1ccc(CN(C(=S)Nc2ccccc2)C2CC(=O)N(c3ccc(Cl)cc3)C2=O)cc1 (centres undefined),5,87*,-2,5,1,
O=C(Cn1c(=O)n(Cc2ccco2)c(=O)c2c3c(sc21)CCCCC3)c1ccccc1,16,30*,-14,2,3,
O=C(OCC(=O)N1CCN(C(=O)c2ccco2)CC1)c1cc(-c2ccc(Cl)c(Cl)c2Cl)nc2ccccc12,2,35*,0,-2,19*,
Cc1ccc(S(=O)(=O)c2c(COC(=O)c3ccccc3Cl)c(-c3ccccc3)nn2C)cc1,1,-1,0,12,x,
Nc1ncnc2nc(SCC(=O)N3CCN(c4ccccc4)CC3)[nH]c12,2,4,1,10,x,
c1cncc(-c2nc3ccccc3[nH]2)c1,14,28*,-10,6,3,
Cc1ccc(NC(=O)/C(C#N)=C/c2ccc(C)s2)c(C)c1,6,-1,-6,37*,x,
O=C(/C=C/c1ccc(O)cc1)c1ccc(NC2=C(N3CCCCC3)C(=O)c3ccccc3C2=O)cc1,5,30*,0,5,2,
Cc1ccc(NC2=C(N3CCCCC3)C(=O)c3ccccc3C2=O)cc1,-5,15,9,2,x,
O=C(Nc1ccc(-n2nncc2-c2ccco2)cc1)c1cc2ccccc2oc1=O,13,82*,-14,-17,78*,
O=C(COc1ccc(S(=O)(=O)N2CCCC2)cc1)NCCC1=CCCCC1,6,23*,-7,9,1,
CC(=O)Nc1ccc(N=Cc2nc(-c3ccc(C)cc3)oc2O)cc1,-1,24*,-6,0,12,
COc1ccc(S(=O)(=O)NNC(=O)c2csc(-n3nc(C)cc3C(F)(F)F)n2)cc1,-11,2,8,11,x,
O=C(Nc1cccn(Cc2c(Cl)cccc2Cl)c1=O)c1ccccc1Cl,-1,-1,3,10,x,
Nc1nnnn1/N=C/c1ccccc1OCc1ccc(Cl)cc1Cl,2,29*,-4,8,4,
COC(=O)c1c(NC(=O)Cc2cccs2)sc2c1CCCC2,1,21*,-1,16,8,
COC(=O)c1ccc(C)c(NS(=O)(=O)c2ccc(OC)cc2)c1,2,-2,0,2,x,
COC(=O)C1=C(C)OC(N)=C(C#N)C1c1c(C)nn(-c2ccccc2)c1Cl (centres undefined),3,0,-3,11,x,
C=CCn1cc(/C=N\NC(=O)c2cc3c(ccc4ccccc43)o2)c2ccccc21,-2,2,0,3,x,
CC(C(=O)NC1CCCC1)N(Cc1ccc2c(c1)OCO2)C(=O)c1snc(C(N)=O)c1N (centres undefined),-44,5,42*,8,x,LYP act confirm=0
O=C(Cn1c(=O)n(Cc2ccco2)c(=O)c2c3c(sc21)CCCCC3)Nc1ccccc1,21,32*,-19,1,4,
C=CCn1c(SCc2ccc(C(=O)Nc3ccccc3)cc2)nnc1-c1ccccc1,3,-1,-1,9,x,
